14 compounds from ChEMBL document CHEMBL4177551, “Bioactive Triterpenoids from the Twigs of Chaenomeles sinensis” (J Nat Prod, 2017) can be followed below.

A value given as a limit tells only on which side of the number the result lay.

The subject of series [1] is SK-MEL-2. The series is described as follows: Cytotoxicity against human SK-MEL-2 cells assessed as inhibition of cell growth by SRB assay. It counts as functional, cell-based. Put shortly:
(§1)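 Human tumour lines A549, SK-OV-3, SK-MEL-2 and HCT15 (from ATCC) were tested by sulforhodamine B assay. IC50 is the concentration giving 50% inhibition of cell growth. Cisplatin served as positive control.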

For series [2], the system named is SK-OV-3. The series is described as follows: Cytotoxicity against human SKOV3 cells assessed as inhibition of cell growth by SRB assay. It counts as functional, cell-based. Put shortly:
as §1

Series [3] concerns C6. The series is described as follows: Neuroprotective activity in rat C6 cells assessed as induction of nerve growth factor secretion at 20 uM incubated for 24 hrs by ELISA method relative to untreated control. The format is functional. The essentials:
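C6 glioma cells seeded at 1 × 10^5 cells/well and cultured 24 h. They were then switched to serum-free DMEM with compound at 20 μM for a further 24 h. NGF secreted into the conditioned medium was quantified by ELISA and expressed as percent of untreated control (100%). Mean ± SD of three independent experiments.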

Series [4] in a line: Cytotoxicity in rat C6 cells assessed as cell viability at 20 uM incubated for 24 hrs by MTT assay relative to untreated control. To be noted: read-out: Activity. The format is cell-based. Put shortly: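 C6 glioma cells were seeded at 1 × 10^5 cells/well. After 24 h, medium was switched to serum-free DMEM and compounds were added at 20 μM for 24 h. Viability was read by MTT and expressed as % of untreated cells. Values are means ± SD of three independent experiments.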

Series [5] deals with A549. In words: Cytotoxicity against human A549 cells assessed as inhibition of cell growth by SRB assay. The format is functional, cell-based. Put shortly: as §1
In series [6] the test system is HCT-15. In words: Cytotoxicity against human HCT15 cells assessed as inhibition of cell growth by SRB assay. It counts as functional, cell-based. Put shortly: as §1
The nature of series [7]: Cytotoxicity in mouse BV2 cells assessed as cell viability at 20 uM incubated for 24 hrs by MTT assay relative to untreated control. The format is cell-based, BV-2. The note with it: read-out: Activity. The essentials: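 BV2 cells in the LPS-stimulated NO assay (LPS 100 ng/mL, 24 h) were exposed to 20 μM compound. Viability was read by MTT assay and expressed as percent. Mean ± SD of three independent experiments.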

The subject of series [8] is BV-2. In words: Anti-inflammatory in mouse BV2 cells assessed as inhibition of LPS-induced nitric oxide production pre-incubated before LPS challenge for 24 hrs by Griess reagent based assay. The format is functional, cell-based. Put shortly:
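BV2 microglia seeded at 4 × 10^4 cells/well, treated with or without graded compound concentrations, then stimulated with LPS (100 ng/mL) for 24 h. Nitrite in the medium was measured with Griess reagent (0.1% N-1-naphthylethylenediamine dihydrochloride, 1% sulfanilamide, 5% phosphoric acid), 1:1 with supernatant for 10 min, A570. Quantified against a sodium nitrite standard. IC50 = concentration giving 50% inhibition of NO production.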

On to `C=C(C)[C@@H]1CC[C@]2(C(=O)O)CC[C@]3(C)[C@H](CC[C@@H]4[C@@]5(C)CC[C@H](OC(=O)/C=C/c6ccc(O)c(O)c6)C(C)(C)[C@@H]5CC[C@]43C)[C@@H]12`, for which the IC50 in series [1] was over 10 µM; in series [2], over 10 µM; in series [5] it was 9.9 µM; in series [6], over 10 µM. In addition, the Activity in series [3] was determined as 355.7%. Besides, the viability at 24 h, 20 µM in series [4] is 95%.

As to `C=C(C)[C@@H]1CC[C@]2(C(=O)O)CC[C@]3(C)[C@H](CC[C@@H]4[C@@]5(C)CC[C@H](OC(=O)/C=C\c6ccc(O)c(O)c6)C(C)(C)[C@@H]5CC[C@]43C)[C@@H]12`, the IC50 is 6.7 µM in series [1]; 7.5 µM in series [2]; 0.9 µM in series [5]; 3.8 µM in series [6]; 13.4 µM in series [8]. For the same compound, the viability at 24 h, 20 µM in series [7] was found to be 35.3%.

Turning to `CC1(C)CC[C@]2(C(=O)O)CC[C@]3(C)C(=CC[C@@H]4[C@@]5(C)C[C@@H](O)[C@@H](O)C(C)(C)[C@@H]5CC[C@]43C)[C@@H]2C1`, the viability at 24 h, 20 µM in series [7] worked out at 87%. For the same compound, in series [8], the half-inhibitory concentration (IC50) is 21.6 µM.

As to `C=C(C)[C@@H]1CC[C@]2(CO)CC[C@]3(C)[C@H](CC[C@@H]4[C@@]5(C)CC[C@H](OC(=O)/C=C\c6ccc(O)c(O)c6)C(C)(C)[C@@H]5CC[C@]43C)[C@@H]12`, the IC50 in series [1] was 2 µM; in series [2], 8.4 µM; in series [5], over 10 µM; in series [6] it was over 10 µM.

As for `COc1cc(/C=C\C(=O)O[C@H]2[C@H](O)C[C@]3(C)[C@H]4CC=C5[C@H]6[C@](C(=O)O)(CC[C@@H](C)[C@@]6(C)O)CC[C@@]5(C)[C@]4(C)CC[C@H]3C2(C)C)ccc1O`, the viability at 24 h, 20 µM in series [7] is 111%. Also, the half-maximal inhibitory concentration (IC50) in series [8] was 37.1 µM.

`C=C(C)[C@@H]1CC[C@]2(CO)CC[C@]3(C)[C@H](CC[C@@H]4[C@@]5(C)CC[C@H](OC(=O)/C=C/c6ccc(O)c(O)c6)C(C)(C)[C@@H]5CC[C@]43C)[C@@H]12`: the IC50 is 2.9 µM in series [1], 9 µM in series [2], over 10 µM in series [5] and over 10 µM in series [6].

In the case of `C=C(C)[C@@H]1CC[C@]2(C(=O)O)CC[C@]3(C)[C@H](CC[C@@H]4[C@@]5(C)C[C@@H](O)[C@H](O)C(C)(C)[C@@H]5CC[C@]43C)[C@@H]12` [ALPHITOLIC ACID], the viability at 24 h, 20 µM in series [7] was 71%. Also, the IC50 in series [8] worked out at 14.5 µM.

As for `C=C(C)[C@@H]1CC[C@]2(C(=O)O)CC[C@]3(C)[C@H](CC[C@@H]4[C@@]5(C)CC[C@H](O)C(C)(C)[C@@H]5CC[C@]43C)[C@@H]12` [BETULINIC ACID], the half-inhibitory concentration (IC50) in series [1] was over 10 µM; in series [2] it was over 10 µM; in series [5], 3.1 µM; in series [6], 8.7 µM; in series [8] it was 4.5 µM. In addition, the Activity in series [3] came out at 177.6%. For the same compound, the viability at 24 h, 20 µM came to 77.3% in series [4] and 59.6% in series [7].

Regarding `C[C@H]1[C@H](C)CC[C@]2(C(=O)O)CC[C@]3(C)C(=CC[C@@H]4[C@@]5(C)C[C@@H](O)[C@H](O)C(C)(C)[C@@H]5CC[C@]43C)[C@H]12` [COROSOLIC ACID], in series [7], the viability at 24 h, 20 µM turned out to be 100%. The IC50 in series [8] is 47.1 µM.

Take `C=C(C)[C@@H]1CC[C@]2(CO)CC[C@]3(C)[C@H](CC[C@@H]4[C@@]5(C)CC[C@H](O)[C@](C)(CO)[C@@H]5CC[C@]43C)[C@@H]12` [ILEKUDINOL C]: the IC50 is over 10 µM in series [1]; over 10 µM in series [2]; 5.1 µM in series [5]; over 10 µM in series [6]; 25.5 µM in series [8]. Further, the viability at 24 h, 20 µM in series [7] amounted to 88%.

With `CC1(C)CC[C@]2(C(=O)O)CC[C@]3(C)C(=CC[C@@H]4[C@@]5(C)C[C@@H](O)[C@H](O)C(C)(C)[C@@H]5CC[C@]43C)[C@@H]2C1` [MASLINIC ACID], the viability at 24 h, 20 µM in series [7] is 30.4%. In series [8], the IC50 worked out at 17.8 µM.

Regarding `CCCCC/C=C/C(=O)CCc1ccc(O)c(OC)c1` [SHOGAOL], the Activity in series [3] is on record as 168.6%. In addition, the viability at 24 h, 20 µM in series [4] turned out to be 126%.

`CNC(=N)NCCC[C@H](N)C(=O)O` [TILARGININE]: the viability at 24 h, 20 µM in series [7] turned out to be 114%. In series [8], the IC50 is 21.8 µM.

With `C[C@@H]1CC[C@]2(C(=O)O)CC[C@]3(C)C(=CC[C@@H]4[C@@]5(C)C[C@@H](O)[C@H](O)C(C)(C)[C@@H]5CC[C@]43C)[C@@H]2[C@]1(C)O` [TOMENTIC ACID], the Activity in series [3] is reported as 167.4%. Also, the viability at 24 h, 20 µM in series [4] worked out at 100%.
